Entries after “also recorded” stand apart in the source; their conditions may differ. Where two headings read alike, the source gives them in different places.
Columns and labels:
[1] = tested on: Enterococci faecalis (ATCC 29212); experiment: Antibacterial microbroth dilution; format: cell-based; details: 20 h exposure, LB broth
How it was run: (§1)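 Broth microdilution per CLSI in LB broth. A 20 mM test-compound solution was diluted in LB broth. Organisms were exposed to compound for 20 h, then growth inhibition was scored to define the MIC. Ampicillin was the positive control.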

[2] = tested on: Escherichia coli (ATCC 25922); experiment: Antibacterial microbroth dilution; format: cell-based; details: 20 h exposure, LB broth
How it was run: as §1

[3] = tested on: Staphylococcus aureus (ATCC 29213); experiment: Antibacterial microbroth dilution; format: cell-based; details: 20 h exposure, LB broth
How it was run: as §1

faecal microbiome = experiment: Microbiome assessment; format: in vivo, outbred Swiss mice
How it was run: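 Three groups of 12 outbred Swiss mice received vehicle control, metronidazole 100 mg/kg or test compound 7.4 mg/kg daily on days 1, 2 and 3. Faecal samples were collected from individual animals on days 0–5 and stored at room temperature in 80% ethanol. About 0.2 g of each sample was homogenised with glass beads in lysis buffer for 16S rRNA profiling.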

G. duodenalis BAH2c2 = experiment: In vivo efficacy in mouse model of giardiasis; parameters: species or system outbred Swiss mice
How it was run: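 Seven-day-old outbred Swiss pups (groups of ten) were orally gavaged with 10^5 BAH2c2 trophozoites in 0.9% saline. Faecal cysts were tracked daily by centrifugal flotation and immunofluorescence counting. About 1 week post-infection, mice received oral gavage once daily for three days: vehicle, test compound, or metronidazole 100 mg/kg. The next day, small-intestine trophozoites were counted manually and large-intestine cysts per gram. Efficacy followed WAAVP guidelines; groups were compared by t-test.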

Giardia = details: in humans; ref Nabarro et al., 2015; cited from earlier work
[4] = tested on: MTZ resistant assemblage B BRIS/91/HEPU/1279m1 parasites; experiment: G. duodenalis compound susceptibility assay; format: cell-based; details: Giardia duodenalis, 48 h, read-out: IC50 (nM; mean ± SD) AB-MTZ
How it was run: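 The metronidazole-resistant assemblage B line was kept in modified TYI-S-33 with 10% heat-inactivated FBS and penicillin/streptomycin under 15 µM metronidazole, withdrawn two days before testing. Trophozoites had 48 h dose-response exposure and were scored by automated microscopy, at least three times in triplicate. Inhibition was taken versus DMSO vehicle minus media background. IC50 came from 4-parameter variable-slope nonlinear regression.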

Aqueous solubility = format: physicochemical
[5] = tested on: G. duodenalis BRIS/87/HEPU/713 assemblage A; experiment: G. duodenalis compound susceptibility assay; format: cell-based; details: Giardia duodenalis, 48 h, read-out: IC50 (nM; mean ± SD) AA
[6] = tested on: Neonatal Foreskin Fibroblasts (NFF); experiment: Mammalian cell susceptibility assay; format: cell-based, human; details: for IC50: read-out: IC50 (M; mean ± SD) NFF; for Selectivity: NFF IC50 / Giardia IC50
[7] = tested on: Human Embryonic Kidney (HEK-293) cells; experiment: Mammalian cell susceptibility assay, HEK-293; format: cell-based; details: HEK293, read-out: growth inhibition, HEK293
[8] = tested on: L. donovani DD8 amastigotes; experiment: L. donovani intracellular amastigote imaging assay in THP-1 cells; format: cell-based; details: Leishmania donovani, THP-1, 96 h, read-out: IC50 (M; mean ± SD) L. donovani
How it was run: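 L. donovani DD8 promastigotes were kept in modified M199 Hanks medium, pH 6.8, with 10% heat-inactivated FBS at 27 °C. PMA-differentiated THP-1 cells were infected with metacyclic promastigotes (1:5 host:parasite), then exposed 96 h to 80–0.004 µM final. Cells were fixed in 4% paraformaldehyde, stained with SYBR green/CellMask Deep Red and imaged at 20x; an infected cell held >3 parasites. Controls were 2 µM amphotericin B and 0.4% DMSO. Assays ran twice in triplicate; IC50 came from 4-parameter regression.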

[9] = tested on: Plasmodium falciparum 3D7 asexual erythrocytic parasites; experiment: 48 h [3H]-hypoxanthine incorporation assay; format: cell-based; details: for IC50: Plasmodium falciparum, 3D7, 48 h, read-out: IC50 (M; mean ± SD) P. falciparum; for average % inhibition at highest concentration tested, P. falciparum: at 5.0 × 10^−5 M (50 μM), 50 µM
How it was run: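 Compound exposure and [3H]-hypoxanthine uptake ran 48 h. Controls were uninfected RBC background, untreated, DMSO vehicle and chloroquine. % inhibition was taken versus matched vehicle minus background. At least two independent assays were run in triplicate. Where no IC50 could be fitted, % inhibition at the highest concentration was reported.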

[10] = tested on: BRIS/91/HEPU/1279 trophozoites; experiment: Minimum lethal concentration; format: cell-based, Giardia duodenalis; details: 48 h exposure, then four days in culture
How it was run: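 Assemblage B BRIS/91/HEPU/1279 trophozoites in modified TYI-S-33 were exposed to compound for 48 h. They were then returned to drug-free culture for four more days and imaged by brightfield at 10x to judge regrowth. Albendazole ran alongside. Experiments were done at least three times in duplicate.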

[11] = Storage stability of solid; format: physicochemical; details: crystalline solid; ambient conditions; several months
[12] = tested on: assemblage B G. duodenalis BRIS/91/HEPU/1279 trophozoites; experiment: G. duodenalis compound susceptibility assay; format: cell-based; details: Giardia duodenalis
[13] = tested on: Trypanosoma cruzi Tulahuen strain intracellular amastigotes; experiment: T. cruzi intracellular amastigote imaging assay in 3T3 cells; format: cell-based; details: for IC50: Trypanosoma cruzi, TULAHUEN, NIH3T3, read-out: IC50 (M; mean ± SD) T. cruzi
How it was run: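 T. cruzi Tulahuen was maintained in 3T3 fibroblasts in phenol red-free RPMI with 10% FBS and passaged with freshly egressed trypomastigotes. Intracellular amastigotes were scored by high-content imaging, with final concentrations up to 73.2 µM. Each compound was run as single point over three experimental replicates. Controls were 30 µM puromycin (host cells) and 12 µM nifurtimox (amastigotes). IC50 came from 4-parameter variable-slope nonlinear regression.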

[14] = 100 mg/kg for three days, positive control, first experiment
[15] = 0.74 mg/kg for three days, oral gavage, PBS vehicle
[16] = 7.4 mg/kg daily for three days, 50%PBS/DMSO vehicle, P > 0.05
[17] = 48 h, read-out: IC50 (M; mean ± SD) Giardia (48h), Compounds Australia samples, assemblage B BRIS/91/HEPU/1279 trophozoites, 48 h, > = highest concentration tested
[18] = read-out: IC50 (M; mean ± SD) Giardia AB, purchased (ChemDiv) or synthesized batches, assemblage B BRIS/91/HEPU/1279

**Q.** For `CC1(C)S[C@@H]2[C@H](NC(=O)[C@H](N)c3ccccc3)C(=O)N2[C@H]1C(=O)O` [AMP, ampicillin, reference compound], which “MIC (M) E. faecalis” value [1] is on record?
**A.** Its value is under 3.7e-05 M.

**Q.** And the “MIC (M) E. coli” value [2]?
**A.** Its value is under 3.7e-05 M.

**Q.** What about the “MIC (M) S. aureus” value [3] of the same compound?
**A.** The value was under 3.7e-05 M.

**Q.** What does the source list for `Cc1ncc([N+](=O)[O-])n1CCO` [MTZ, metronidazole, reference compound]?
**A.** change in bacterial profile of faecal microbiome (faecal microbiome; 100 mg/kg daily for three days): significant shift from the vehicle (DMSO/PBS) and compound 2 exposed mice from Day 1–3; reduction of cyst burden vs vehicle (G. duodenalis BAH2c2; [14]): 65.6%; reduction of trophozoite burden vs vehicle (G. duodenalis BAH2c2; [14]): 98.1%; reported failure rates (Giardia): up to 40%

**Q.** With `Cc1cc2[nH]c(C(=O)Nc3ccccc3Cl)c(CN3CCOCC3)c2s1` [Compound 2, N-(2-chlorophenyl)-2-methyl-6-(morpholinomethyl)-4H-thieno [3,2-b]pyrrole-5-carboxamide] as the compound, how does the IC50 [4] read?
**A.** The IC50 was 5.5 nM.

**Q.** And the aqueous solubility (Aqueous solubility)?
**A.** Its aqueous solubility is “poor”.

**Q.** What about the “change in bacterial profile of faecal microbiome” value (faecal microbiome; 7.4 mg/kg daily for three days) of the same compound?
**A.** The value was “does not impact the normal gut microbiota; also recorded: did not detect any significant (P < 0.05) changes in the bacterial profile; also recorded: did not significantly impact the gut microbial diversity”.

**Q.** And the IC50 [5]?
**A.** The IC50 was 10 nM.

**Q.** And the “MIC (M) E. faecalis” value [1]?
**A.** The value was over 0.0002 M.

**Q.** What about the IC50 ([6]; Homo sapiens, Fibroblast) of the same compound?
**A.** Its IC50 is over 10 µM.

**Q.** And the inhibition at 100 µM ([6]; Homo sapiens, Fibroblast, read-out: growth inhibition, NFF)?
**A.** Its inhibition at 100 µM is under 50%.

**Q.** What about the Selectivity [6] of the same compound?
**A.** The Selectivity was over 32.

**Q.** And the selectivity indices ([6]; follow up studies, NFF and HEK293 vs Giardia)?
**A.** The selectivity indices was over 8333.

**Q.** And the “reduction of cyst burden vs vehicle” value (G. duodenalis BAH2c2; [15])?
**A.** Its value is 98.8%.

**Q.** And the “reduction of trophozoite burden vs vehicle” value (G. duodenalis BAH2c2; [15])?
**A.** The value was 73.5%.

**Q.** And the “reduction of cyst burden vs vehicle” value (G. duodenalis BAH2c2; [16])?
**A.** The value was 80.1%.

**Q.** And the “reduction of trophozoite burden vs vehicle” value (G. duodenalis BAH2c2; [16])?
**A.** Its value is 54.2%.

**Q.** And the “MIC (M) E. coli” value [2]?
**A.** Its value is over 0.0002 M.

**Q.** What about the inhibition at 100 µM [7] of the same compound?
**A.** The inhibition at 100 µM was under 50%.

**Q.** And the IC50 [8]?
**A.** Its IC50 is over 80000 nM.

**Q.** And the IC50 [9]?
**A.** The IC50 was over 50000 nM.

**Q.** And the “average % inhibition at highest concentration tested, P. falciparum” value [9]?
**A.** The value was under 50%.

**Q.** What about the “average % inhibition at highest concentration tested, P. falciparum” value ([9]; listed as 2b) of the same compound?
**A.** The value was 2.0%.

**Q.** And the “minimum lethal concentration (MLC)” value [10]?
**A.** Its value is 62 nM.

**Q.** And the stability to storage [11]?
**A.** Its stability to storage is “stable”.

**Q.** And the IC50 [12, 17]?
**A.** The IC50 was 310 nM.

**Q.** What about the IC50 ([12]; 48 h, read-out: IC50 (nM; mean ± SD) AB, purchased/resynthesised batches, 48 h, BRIS/91/HEPU/1279 assemblage B) of the same compound?
**A.** The IC50 was 8.6 to 12 nM.

**Q.** What about the IC50 [12, 18] of the same compound?
**A.** The IC50 was 12 nM.

**Q.** What about the “MIC (M) S. aureus” value [3] of the same compound?
**A.** The value was over 0.0002 M.

**Q.** What about the IC50 [13] of the same compound?
**A.** Its IC50 is over 73000 nM.

**Q.** And the “growth inhibition, T. cruzi” value ([13]; up to highest concentration tested)?
**A.** Its value is under 50%.

**Q.** With `CCCSc1ccc2nc(NC(=O)OC)[nH]c2c1` [ABZ, Albendazole, reference compound] as the compound, how does the IC50 ([6]; Homo sapiens, Fibroblast) read?
**A.** Its IC50 is 1.1 µM.

**Q.** And the Selectivity [6]?
**A.** Its Selectivity is 19.3.

**Q.** What about the “minimum lethal concentration (MLC)” value [10] of the same compound?
**A.** The value was 150 nM.

**Q.** What about the IC50 [12, 17] of the same compound?
**A.** The IC50 was 57 nM.

**Q.** What about the IC50 [12, 18] of the same compound?
**A.** The IC50 was 57 nM.

**Q.** Which IC50 [13] does the source give for `CC1CS(=O)(=O)CCN1/N=C/c1ccc([N+](=O)[O-])o1` (stereo not shown) [NFX, nifurtimox, reference compound] here?
**A.** The IC50 was 980 nM.

**Q.** For `CCN(CC)CCCC(C)Nc1ccnc2cc(Cl)ccc12` (stereo not shown) [CQ, chloroquine, reference compound], which IC50 ([6]; Homo sapiens, Fibroblast) is on record?
**A.** Its IC50 is 31 µM.

**Q.** And the IC50 [9]?
**A.** Its IC50 is 14 nM.

**Q.** Which IC50 [8] does the source give for `C[C@@H]1[C@H](O)[C@@H](C)/C=C/C=C/C=C/C=C/C=C/C=C/C=C/[C@H](O[C@@H]2O[C@H](C)[C@@H](O)[C@H](N)[C@@H]2O)C[C@@H]2O[C@](O)(C[C@@H](O)C[C@@H](O)[C@H](O)CC[C@@H](O)C[C@@H](O)CC(=O)O[C@H]1C)C[C@H](O)[C@H]2C(=O)O` [AMB, Amphotericin B, reference compound] here?
**A.** Its IC50 is 87 nM.
